Test [1] concerns the target T1, Angiotensin-converting enzyme (Rattus norvegicus, UniProt P47820).
T1 sequence (P47820 whole entry): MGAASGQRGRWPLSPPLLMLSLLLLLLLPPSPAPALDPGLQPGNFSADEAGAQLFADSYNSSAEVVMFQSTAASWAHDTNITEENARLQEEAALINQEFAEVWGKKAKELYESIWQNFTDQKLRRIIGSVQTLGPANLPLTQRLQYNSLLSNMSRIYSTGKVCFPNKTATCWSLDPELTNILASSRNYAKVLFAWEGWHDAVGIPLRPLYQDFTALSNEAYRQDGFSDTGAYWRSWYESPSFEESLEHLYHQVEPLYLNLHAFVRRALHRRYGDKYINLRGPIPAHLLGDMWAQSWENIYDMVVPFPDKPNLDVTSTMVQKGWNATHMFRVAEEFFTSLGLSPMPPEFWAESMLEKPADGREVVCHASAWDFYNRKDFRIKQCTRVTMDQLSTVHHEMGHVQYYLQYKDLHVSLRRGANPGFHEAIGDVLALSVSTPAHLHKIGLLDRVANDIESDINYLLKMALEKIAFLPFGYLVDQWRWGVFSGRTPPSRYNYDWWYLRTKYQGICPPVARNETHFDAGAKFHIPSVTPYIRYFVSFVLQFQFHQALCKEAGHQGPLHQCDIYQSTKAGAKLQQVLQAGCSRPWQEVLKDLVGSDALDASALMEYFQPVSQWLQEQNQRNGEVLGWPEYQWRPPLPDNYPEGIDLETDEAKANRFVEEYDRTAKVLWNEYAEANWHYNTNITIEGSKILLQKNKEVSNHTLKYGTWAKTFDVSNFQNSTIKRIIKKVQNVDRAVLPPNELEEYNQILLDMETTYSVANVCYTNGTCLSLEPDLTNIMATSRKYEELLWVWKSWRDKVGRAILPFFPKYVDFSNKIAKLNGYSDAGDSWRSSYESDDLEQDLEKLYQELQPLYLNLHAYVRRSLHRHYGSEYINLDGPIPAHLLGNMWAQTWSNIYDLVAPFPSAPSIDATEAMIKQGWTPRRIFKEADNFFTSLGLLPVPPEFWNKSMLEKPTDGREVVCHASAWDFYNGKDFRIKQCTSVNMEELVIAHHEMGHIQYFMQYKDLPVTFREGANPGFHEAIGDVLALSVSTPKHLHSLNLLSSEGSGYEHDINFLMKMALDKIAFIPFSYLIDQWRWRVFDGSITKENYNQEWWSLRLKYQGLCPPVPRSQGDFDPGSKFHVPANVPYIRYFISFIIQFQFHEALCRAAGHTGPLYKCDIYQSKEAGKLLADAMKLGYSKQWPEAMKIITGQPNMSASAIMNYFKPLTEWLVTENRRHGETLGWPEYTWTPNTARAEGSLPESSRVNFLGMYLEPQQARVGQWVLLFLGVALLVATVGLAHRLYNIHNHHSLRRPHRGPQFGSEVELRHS
In words: Inhibition constant determined for angiotensin converting enzyme (ACE).

The target of test [2] is T2, Neprilysin (Homo sapiens, UniProt P08473). In words: Inhibition constant determined for neutral endopeptidase (NEP). The method in brief: (§1)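 Reversible inhibition of recombinant human NEP (0.5 μM final), tested with inactivator at 1–50 μM in 50 mM HEPES pH 7.4 plus 5% p-dioxane. DAGNPG substrate was used at 100 and 500 μM. NEP was added last and activity was read immediately by continuous fluorescence (ex 342, em 562 nm).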

Test [3] deals with T2, Neprilysin. Description: Inhibition constant determined for Neutral endopeptidase (NEP). The method in brief:
as §1

Test [4] has as its target T1, Angiotensin-converting enzyme. Description: Inhibition constant determined for Angiotensin I converting enzyme.

T2 sequence (P08473 whole entry): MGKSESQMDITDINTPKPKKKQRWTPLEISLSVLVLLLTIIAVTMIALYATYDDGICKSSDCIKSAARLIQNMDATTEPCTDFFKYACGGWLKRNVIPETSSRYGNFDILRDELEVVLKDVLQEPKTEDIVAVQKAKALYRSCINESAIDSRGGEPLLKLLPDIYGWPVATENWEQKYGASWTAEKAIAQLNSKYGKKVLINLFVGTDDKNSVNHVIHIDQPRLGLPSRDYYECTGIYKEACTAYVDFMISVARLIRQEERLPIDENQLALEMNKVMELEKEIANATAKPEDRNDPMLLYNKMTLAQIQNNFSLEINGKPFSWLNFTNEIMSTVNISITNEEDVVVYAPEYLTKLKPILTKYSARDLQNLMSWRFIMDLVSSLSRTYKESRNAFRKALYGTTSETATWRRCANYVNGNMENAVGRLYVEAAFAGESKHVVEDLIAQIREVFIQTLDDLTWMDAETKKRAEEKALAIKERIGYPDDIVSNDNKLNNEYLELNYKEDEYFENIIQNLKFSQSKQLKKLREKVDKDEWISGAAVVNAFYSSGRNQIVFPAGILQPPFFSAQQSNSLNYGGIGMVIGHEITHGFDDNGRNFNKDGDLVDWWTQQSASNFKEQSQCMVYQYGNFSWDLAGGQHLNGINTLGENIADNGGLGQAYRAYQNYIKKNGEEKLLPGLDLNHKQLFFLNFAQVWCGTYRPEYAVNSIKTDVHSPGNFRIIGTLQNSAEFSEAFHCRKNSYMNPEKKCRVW

On to `N#CCC(=O)CC(Cc1ccccc1)C(=O)NC(Cc1ccccc1)C(=O)O` (centres undefined), for which the results for the Ki (in test [1]; on Neprilysin [2]) were over 10000 µM and 14 µM, respectively.
For `N#CCC(=O)NC(Cc1ccccc1)C(=O)NC(Cc1ccccc1)C(=O)O` (centres undefined), the figures for the Ki (on Neprilysin [3]; in test [4]) were 17 µM and 65 µM, respectively.

The values above are taken from ChEMBL document CHEMBL1126768, “A mechanism-based inactivation study of neutral endopeptidase 24.11” (J Med Chem, 1993).
